From ChEMBL document CHEMBL1139465, “Synthesis, molecular modeling studies, and selective inhibitory activity against monoamine oxidase of 1-thiocarbamoyl-3,5-diaryl-4,5-dihydro-(1H)- pyrazole derivatives” (J Med Chem, 2005)

Experiments:
Bos taurus [1] = organism: Bos taurus; experiment: Selectivity index, ratio of Ki for MAOA to Ki for MAOB in bovine brain mitochondria
[2] = target: T1, Amine oxidase [flavin-containing] A (Bos taurus, UniProt P21398); experiment: Inhibition of bovine brain mitochondria MAOA
T1 sequence (P21398 whole entry): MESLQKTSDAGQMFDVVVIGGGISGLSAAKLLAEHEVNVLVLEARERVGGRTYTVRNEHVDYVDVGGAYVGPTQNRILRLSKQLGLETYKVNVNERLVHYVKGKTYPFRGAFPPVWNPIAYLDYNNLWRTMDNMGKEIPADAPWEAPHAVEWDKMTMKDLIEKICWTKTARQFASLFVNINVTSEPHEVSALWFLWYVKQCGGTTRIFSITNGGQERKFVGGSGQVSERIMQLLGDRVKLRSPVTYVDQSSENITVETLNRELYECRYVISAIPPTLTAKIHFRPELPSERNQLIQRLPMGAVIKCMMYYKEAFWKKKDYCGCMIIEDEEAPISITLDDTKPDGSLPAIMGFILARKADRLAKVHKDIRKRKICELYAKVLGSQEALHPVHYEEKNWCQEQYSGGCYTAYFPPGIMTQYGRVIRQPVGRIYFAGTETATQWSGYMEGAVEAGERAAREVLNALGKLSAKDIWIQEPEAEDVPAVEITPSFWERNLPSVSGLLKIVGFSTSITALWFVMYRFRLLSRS
Summary of the method: (§1)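 Beef brain mitochondria isolated per Basford, 6 mg/mL, in 0.25 M potassium phosphate pH 7.4. Preincubation 30 min at 38 °C with 0.5 µM L-deprenyl (MAO-A) or 0.05 µM clorgyline (MAO-B). Inhibitor in DMSO, […]. Kynuramine at four final levels, 5 µM–0.1 mM, 30 min at 38 °C. Perchloric acid stop, fluorimetric read. Ki from Dixon plots; ≥3 experiments in duplicate.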

[3] = target: T2, Amine oxidase [flavin-containing] B (Bos taurus, UniProt P56560); experiment: Inhibition of bovine brain mitochondria MAOB; summary of the method: as §1
T2 sequence (P56560 whole entry): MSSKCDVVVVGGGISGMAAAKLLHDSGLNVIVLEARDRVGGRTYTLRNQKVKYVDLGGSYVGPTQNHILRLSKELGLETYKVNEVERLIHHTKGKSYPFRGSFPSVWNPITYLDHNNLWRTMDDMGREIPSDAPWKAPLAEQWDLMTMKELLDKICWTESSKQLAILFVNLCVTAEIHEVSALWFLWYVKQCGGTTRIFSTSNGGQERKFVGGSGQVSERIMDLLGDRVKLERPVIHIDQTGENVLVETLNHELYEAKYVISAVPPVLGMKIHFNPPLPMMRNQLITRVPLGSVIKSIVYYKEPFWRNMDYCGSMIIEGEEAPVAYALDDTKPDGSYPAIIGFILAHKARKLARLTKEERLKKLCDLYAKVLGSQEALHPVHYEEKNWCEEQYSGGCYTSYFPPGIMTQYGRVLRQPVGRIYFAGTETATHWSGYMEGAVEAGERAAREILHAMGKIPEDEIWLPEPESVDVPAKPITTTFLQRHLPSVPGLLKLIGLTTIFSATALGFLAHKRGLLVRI

Bos taurus [4] = organism: Bos taurus; experiment: Selectivity index, ratio of Ki for MAOB to Ki for MAOA in bovine brain mitochondria
Summary of the method: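 SI computed as Ki(MAO-B)/Ki(MAO-A). Both Ki values are from the fluorimetric kynuramine assay on bovine brain mitochondria, with isoforms isolated by L-deprenyl or clorgyline preincubation. Ki from Dixon plots; means of at least three experiments.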

| Ratio Ki (Bos taurus [1]) | Ki [2] [nM] | Ki [3] [nM] | Ratio Ki (Bos taurus [4]) | SMILES |
| --- | --- | --- | --- | --- |
| 5 | 50 | 10 | 0.2 | Cc1ccc(C2CC(c3cccs3)=NN2C(N)=S)cc1 (stereo unspecified) |
| 0.008 | 12 | 1400 | 116 | NC(=S)N1N=C(c2ccc(F)cc2)C[C@@H]1c1ccc(Cl)cc1 |
| 6.8 | 41 | 6 | 0.14 | NC(=S)N1N=C(c2cccs2)CC1c1ccc(Cl)cc1 (stereo unspecified) |
| 0.14 | 7 | 50 | 7.1 | Cc1ccc(C2CC(c3ccc(F)cc3)=NN2C(N)=S)cc1 (stereo unspecified) |
| 2.5 | 50 | 20 | 0.4 | NC(=S)N1N=C(c2cccs2)CC1c1ccco1 (stereo unspecified) |
| 20.7 | 31 | 1.5 | 0.05 | Cc1ccc(C2=NN(C(N)=S)C(c3ccc(Cl)cc3)C2)cc1 (stereo unspecified) |
| 0.021 | 8 | 370 | 46.2 | NC(=S)N1N=C(c2ccc(F)cc2)CC1c1ccco1 (stereo unspecified) |
| 0.002 | 5 | 2400 | 480 | NC(=S)N1N=C(c2ccc(F)cc2)C[C@H]1c1ccc(Cl)cc1 |
| 0.6 | 6 | 10 | 1.6 | Cc1ccc(C2=NN(C(N)=S)C(c3ccc(C)cc3)C2)cc1 (stereo unspecified) |
| 4.8 | 13 | 2.7 | 0.2 | Cc1ccc(C2=NN(C(N)=S)[C@@H](c3ccc(Cl)cc3)C2)cc1 |
| 0.02 | 4 | 170 | 42.5 | Cc1ccc(C2=NN(C(N)=S)C(c3ccco3)C2)cc1 (stereo unspecified) |
| 0.54 | 27 | 50 | 1.85 | NC(=S)N1N=C(c2cccs2)CC1c1cccs1 (stereo unspecified) |
| 0.006 | 6 | 1000 | 166 | NC(=S)N1N=C(c2ccc(F)cc2)CC1c1ccc(Cl)cc1 (stereo unspecified) |
| 50 | 50 | 1 | 0.02 | Cc1ccc(C2=NN(C(N)=S)[C@H](c3ccc(Cl)cc3)C2)cc1 |
